# Source: PubChem BioAssay
# Compounds with a hit are over-represented: about 4% of the library has one in this group of screens.
# bCat nuc transl: modulators of beta-catenin nuclear translocation, primary screen, imaging, HeLa cells, immunofluorescence, high-content | nuclear translocation activity, % at 5 µM | 190,000 compounds, 0.3% hits;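 active means nuclear translocation activity above 50% at 5 µM, with a well cell count of 50 or more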;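 further: per-cell ratio of nuclear to cytoplasmic median beta-catenin stain intensity; plate controls were DMSO negative control for no effect and GSK-3 inhibitor IX positive control for full effect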
#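 Test system: human HeLa cells, endogenous beta-catenin. Times: 24 h compound exposure, 37°C. Measured by: beta-catenin immunofluorescence imaging with DAPI.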
# Cl transport mod: KCC2 cotransporter modulators, thallium flux, primary screen, cell-based, HEK293 KCC2, FluoZin-2 fluorescence, MLSMR. Solute carrier family 12 member 5 (Homo sapiens), Q9H2X9. B-score of Tl+ flux slope (higher = more flux/activation; lower = inhibition) at 10 µM. KCC2 cells, thallium flux FluoZin-2 fluorescence. 190,000 compounds, 2.2% hits. AID 1456, 2008;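 active means thallium flux slope and its plate-corrected score both differing from the plate sample mean at a set confidence after two filtering rounds, in either direction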;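 further: slope of fluorescence scaled to starting intensity during 10 to 20 s after thallium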
# Target sequence (Q9H2X9 whole entry, looked up): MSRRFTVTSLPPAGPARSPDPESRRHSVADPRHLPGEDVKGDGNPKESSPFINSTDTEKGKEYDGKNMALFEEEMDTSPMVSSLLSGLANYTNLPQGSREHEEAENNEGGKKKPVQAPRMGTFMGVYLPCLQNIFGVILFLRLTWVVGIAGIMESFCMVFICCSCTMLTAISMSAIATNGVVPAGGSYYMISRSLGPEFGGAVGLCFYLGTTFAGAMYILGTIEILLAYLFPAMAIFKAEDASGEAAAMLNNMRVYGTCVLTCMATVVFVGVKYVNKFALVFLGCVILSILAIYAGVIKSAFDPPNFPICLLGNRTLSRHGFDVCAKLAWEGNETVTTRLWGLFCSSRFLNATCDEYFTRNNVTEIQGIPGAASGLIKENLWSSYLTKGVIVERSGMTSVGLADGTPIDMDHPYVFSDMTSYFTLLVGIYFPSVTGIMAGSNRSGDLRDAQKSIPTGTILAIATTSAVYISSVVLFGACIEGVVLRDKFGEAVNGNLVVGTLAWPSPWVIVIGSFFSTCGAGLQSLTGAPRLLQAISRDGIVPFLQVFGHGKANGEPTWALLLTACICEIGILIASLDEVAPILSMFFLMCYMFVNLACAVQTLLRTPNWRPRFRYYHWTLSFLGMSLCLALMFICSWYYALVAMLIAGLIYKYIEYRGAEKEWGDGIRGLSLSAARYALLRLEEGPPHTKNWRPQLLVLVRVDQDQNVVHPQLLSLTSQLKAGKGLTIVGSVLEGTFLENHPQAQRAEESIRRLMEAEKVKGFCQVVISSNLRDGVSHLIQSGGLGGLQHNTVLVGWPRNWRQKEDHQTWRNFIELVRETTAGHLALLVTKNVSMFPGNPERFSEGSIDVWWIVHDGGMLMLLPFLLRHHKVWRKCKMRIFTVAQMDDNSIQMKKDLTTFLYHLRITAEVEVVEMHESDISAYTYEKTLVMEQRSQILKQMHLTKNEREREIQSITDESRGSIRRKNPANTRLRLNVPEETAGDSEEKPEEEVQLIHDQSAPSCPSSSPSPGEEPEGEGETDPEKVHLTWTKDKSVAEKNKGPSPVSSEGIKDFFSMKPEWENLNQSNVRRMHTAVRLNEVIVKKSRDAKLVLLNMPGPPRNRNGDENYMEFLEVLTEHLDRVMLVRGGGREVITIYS
# WT yeast gro inh: growth inhibition of WT strain, primary screen, mitochondrial fusion inhibitor project, WT and mutant strains, chemical genetic. mitochondrial fusion phenotypic screen. inhibition, % at 10 µM. 190,000 compounds, 2.1% hits. AID 1362, 2008; in the data active means inhibition above about 58%; tested in S. cerevisiae
# MT stabilize HCS: microtubule stabilizers in HeLa cells, primary screen, imaging, high-content imaging; AID 2205, 2009; HeLa tubulin immunostaining HCS, 24 h; share of cells brighter than vehicle mean+2SD; % tubulin-high responders, % at 10 µM; 200,000 compounds, 0.83% hits;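 active means plate Z-score above 3 for both tubulin-high and condensed-nucleus cell shares, with cell loss under 80%, at 10 µM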;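 further: anti alpha tubulin signal scored within the nucleus-defined area of each cell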
# Pf gametocyte: late stage P. falciparum gametocyte viability inhibitors, primary screen, ATP luminescence, HTS. P. falciparum stage V gametocytes, 24 h. inhibition, % at 10.9 µM. 150,000 compounds, 0.065% hits;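 active means inhibition above the mean plus 3 SD of compounds within the control limits, set per campaign, cut at about 38% in these data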;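 further: 0% = DMSO wells and 100% = medium only without gametocytes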
# Numbers without * were called inactive; · = no result given.
SMILES,bCat nuc transl,Cl transport mod,WT yeast gro inh,MT stabilize HCS,Pf gametocyte
N#Cc1nc(Cc2ccccc2)oc1NCc1cccnc1,0,0.097,2,3,·
COCCC(=O)Nc1ccc2c(c1)CN(C(=O)c1ccc(CSC)o1)CC2,·,·,·,·,-6
CCOC(=O)Cc1ccc(NC(=O)c2cccc([N+](=O)[O-])c2)cc1,1,-0.28,0,6,·
Clc1ccc(OCCOCCN2CCc3ccccc3C2)c(Cl)c1,0,-0.38,70*,3,·
CC(c1ccccc1)N1CCN(C(=O)CCl)CC1 (stereo unspecified),3,-0.087,-1,3,-39
COc1ccc(C(=O)N(c2ccc(OC)cc2)S(=O)(=O)c2cccs2)cc1,1,-0.56,74*,2,-1
O=C(O)Cc1cn(Cc2cccc(Cl)c2)c2ccccc12,1,-2.3,-1,2,18
CC(C)C(NC(=O)C12CC3CC(CC(C3)C1)C2)C(=O)NC1=NCCS1 (stereo unspecified),1,0.22,66*,3,·
COc1c(OC)c(O)c2c(=O)c(O)c(-c3ccccc3)oc2c1OC,-1,52*,2,2,·
CC12CCC(O)CC1=CCC1C2CCC2(C)C1CCC21CCC(=O)O1 (stereo unspecified),-6,0.29,75*,3,4
COc1ccccc1-n1cnnc1SCC(=O)c1c[nH]c2ccccc12,-1,0.31,-12,3,4
COc1ccc(NC(=O)c2cc3n(n2)C(C(F)(F)F)CC(c2ccc4c(c2)OCO4)N3)cc1OC (stereo unspecified),-3,-0.68,68*,3,·
COc1cccc(C(=O)NNC2OC(CO)C(O)C2O)c1 (stereo unspecified),5,·,1,3,3
Clc1ccc(CSC2=NCCCN2)cc1Cl,1,0.033,1,2,·
CC(CN1CCN(c2ccccc2)CC1)c1ccccc1 (stereo unspecified),1,-0.072,1,2,24
C/C(=N/NC(=O)c1cc2ccccc2cc1O)C1C(=O)c2ccccc2C1=O,·,-2.8*,8,1,8
COc1ccccc1C(=O)NNC(=S)NC(=O)c1sc2ccccc2c1Cl,3,20*,-8,4,4
CCN(CC)CCSc1nc(O)c(-c2ccccc2)c(=O)n1-c1ccccc1,0,0.027,-1,2,-18
CN1CCN(c2cc(-c3ccccc3)nc3cc(-c4ccc(F)cc4)nn23)CC1,-3,-0.17,84*,3,-2
CSc1ccccc1C(=O)N1CCN(c2ncccn2)CC1,-3,-0.75,6,1,15
CCc1ccc(-n2cccc2/C=C2/C(=N)N3C(=NC2=O)SN=C3S(C)(=O)=O)cc1,0,-5.4*,10,3,16
CCOC(=O)[C@H]1[C@H]2COc3ccc(C)cc3[C@@H]2N2C(=O)c3cc(F)c(F)cc3NC(=O)[C@@]12C,·,·,·,·,14
CO[C@H]1O[C@H](CBr)[C@@H](OC(=O)c2ccccc2)[C@H](O)[C@H]1O,·,·,·,·,-2
CCOc1ccc(CO/N=C/c2c(C)[nH]c(=O)[nH]c2=O)cc1,-4,-0.89,6,1,18
NC(=S)N/N=C\c1c(OCc2ccccc2Cl)ccc2ccccc12,2,-0.019,61*,2,-7
SMILES,bCat nuc transl,Cl transport mod,WT yeast gro inh,MT stabilize HCS,Pf gametocyte
CCN(c1ccccc1)S(=O)(=O)c1cnc[nH]1,0,-0.36,59*,1,-13
CC(C)(C)NC(=S)NC(=O)C12CC3CCC(CC(C3)C1)C2,-2,0.3,70*,4,-1
O=C(NCc1ccc(Cl)cc1)c1ccccc1Oc1ccccc1,-4,1,61*,4,·
COc1ccccc1CN=Cc1[nH]c2ccc(Br)c(Cl)c2c1O,-13,-0.6,67*,1,-9
O=C(Nc1ccc2oc(Cc3ccc(Cl)cc3)nc2c1)c1cccnc1,-1,-0.19,-3,3,·
S=C(Nc1ccccc1Cl)N(CCN1CCCCC1)Cc1ccco1,-1,-1.1,8,5,-17
O=C(NC(=S)Nc1cccc(Cl)c1N1CCCCC1)c1cccs1,0,1.9,44,26*,·
CCN1C(=O)N[C@@H](CCc2ccccc2)C(C(C)=O)=C1C,·,·,·,·,0
N#C/C(=C\c1ccncc1)c1nc2ccccc2o1,0,0.068,·,·,17
O=C(Nc1cccc(Cl)c1)Nn1cnnc1,-1,0.17,·,·,·
C=CC[n+]1c(-c2ccc(Cl)cc2Cl)csc1Nc1ccc(NC(C)=O)cc1,8,-0.78,86*,5,-17
S=c1[nH]nc(-c2cccs2)n1Cc1ccccc1,1,0.43,-4,2,-2
COCCN1C(=O)/C(=C/c2ccc(N3CCCC3)cc2C)SC1=S,18,-5.4*,34,6,1
NS(=O)(=O)c1ccc2c(c1)oc(=O)c1cc(S(N)(=O)=O)ccc12,1,0.55,-16,3,-23
S=C(NNc1cccc(Cl)c1)NC1CCCCC1,0,0.028,61*,4,16
COc1ccc(C(=O)N/N=C/C(Br)=C/c2ccccc2)cc1,-2,0.0086,9,7,-1
O=C(/C=C/c1ccco1)Nc1ccccc1N1CCCC1,4,0.62,-19,3,·
CN(Cc1ccccc1)S(=O)(=O)c1ccc(NC(=S)NC(=O)C2CCCC2)cc1,1,·,-8,28*,·
O=C(COc1ccc(Cl)cc1Cl)NNC(=S)Nc1ccc(F)cc1,4,4.1*,62*,1,·
O=C(CC(Nc1ccc(F)cc1)c1ccccc1)c1ccccc1 (stereo unspecified),1,0.43,78*,5,10
COc1c(OC(C)=O)ccc(/C=C/c2ccc3ccccc3n2)c1[N+](=O)[O-],-3,·,68*,1,·
O=C(Nc1ccc(NC(=O)c2cccc([N+](=O)[O-])c2)cc1)c1cccc([N+](=O)[O-])c1,·,·,·,·,-7
COc1ccc(-c2cc(C(=O)Nc3cc(OC)cc(C(=O)Nc4cccc(C(F)(F)F)c4)c3)[nH]n2)cc1,-2,-1.2,·,·,8
CC1=NNC(=O)c2ccccc2O1,1,-0.12,-7,2,24
O=C1c2oc3ccc(F)cc3c(=O)c2C(c2ccccc2)N1CC1CCCO1 (stereo unspecified),-2,·,-13,6,·
COc1ccc(CCNS(=O)(=O)c2ccc3c(c2)OCCO3)cc1,-1,0.36,-14,3,12
CN1CCN(CCCNC(=O)c2ccc3c(c2)N(Cc2ccccc2)CCS3)CC1,-6,·,0,7,·
CCCCC(Sc1nc(N)c(NC(=O)c2ccc(OC)cc2)c(=O)[nH]1)C(=O)O (stereo unspecified),0,-0.036,-5,2,16
